Test results from ChEMBL document CHEMBL1155195 (J Med Chem, 2009).
pIC50, pKd: −log10 of the molar value. Calls of active or inactive are those of the source. No cut-off for these calls is given here.

Assays:
[1] = Binding affinity to zinc assessed as formation of zinc-compound complex by EGTA fluorescence titration assay
U-937 [2] = experiment: Cytotoxicity against human U937 cells after 72 hrs by sulforhodamine B assay; type: functional, cell-based; settings: U-937, 72 h
Caspase-3 (Homo sapiens) [3] = target: T1, Caspase-3 (Homo sapiens) (UniProt P42574); experiment: Induction of procaspase 3 activation in human SK-MEL-5 cells assessed as caspase 3 cytoplasmic colocalization at 25 uM after 1 hr by immunofluorescent staining-based confocal microscopy; type: cell-based
T1 sequence (whole entry): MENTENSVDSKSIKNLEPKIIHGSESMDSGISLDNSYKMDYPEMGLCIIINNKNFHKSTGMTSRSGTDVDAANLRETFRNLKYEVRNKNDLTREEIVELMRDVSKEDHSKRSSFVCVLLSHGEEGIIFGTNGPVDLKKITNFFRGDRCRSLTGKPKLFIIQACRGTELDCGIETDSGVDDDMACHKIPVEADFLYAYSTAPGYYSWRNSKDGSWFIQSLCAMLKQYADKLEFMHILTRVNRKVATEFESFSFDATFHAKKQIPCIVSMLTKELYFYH
How it was run: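 SK-MEL-5 cells given DMSO or 25 μM compound for 1 hour, washed with phenol red-free medium, incubated 2 more hours, fixed, stained with rabbit anti-caspase-3 antibody (recognizes procaspase-3 and caspase-3) plus anti-rabbit Alexa Fluor 647 secondary, mounted and imaged by multiphoton confocal microscopy.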

Caspase-3 (Homo sapiens) [4] = target: T1, Caspase-3 (Homo sapiens); experiment: Induction of procaspase 3 activation in human SK-MEL-5 cells at 25 uM after 1 hr by immunofluorescent staining-based confocal microscopy in presence of 25 uM caspase 3/7 inhibitor FAM-DEVD-fmk; type: cell-based
How it was run: (§1)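 Live SK-MEL-5 cells treated with DMSO or compound (25 μM) together with FAM-DEVD-fmk (25 μM), a fluorescent irreversible active-site caspase-3/-7 label, for 1 hour; washed in phenol red-free medium, incubated 2 hours further, then imaged by multiphoton confocal microscopy.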

U-937 [5] = experiment: Induction of apoptosis in human U937 cells assessed as non-viable necrotic cells at 50 uM after 12 hrs by FITC-conjugated annexin V and propidium iodide staining-based flow cytometry; type: functional
How it was run: (§2)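 U-937 cells incubated with compound at 50 μM or vehicle for 12 hours, then co-stained with propidium iodide and FITC-labeled Annexin V; Annexin V-positive/PI-negative cells scored as early apoptotic.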

U-937 [6] = experiment: Induction of apoptosis in human U937 cells assessed as early apoptotic cells at 50 uM after 12 hrs by FITC-conjugated annexin V and propidium iodide staining-based flow cytometry; type: functional; how it was run: as §2
U-937 [7] = experiment: Induction of apoptosis in human U937 cells assessed as viable cells at 50 uM after 12 hrs by FITC-conjugated annexin V and propidium iodide staining-based flow cytometry; type: functional; settings: U-937, 12 h, read-out: Activity; how it was run: as §2
U-937 [8] = experiment: Induction of apoptosis in human U937 cells assessed as late apoptotic cells at 50 uM after 12 hrs by FITC-conjugated annexin V and propidium iodide staining-based flow cytometry; type: functional; how it was run: as §2
Caspase-3 (Homo sapiens) [9] = target: T1, Caspase-3 (Homo sapiens); experiment: Inhibition of 6xHis-tagged recombinant caspase 3 expressed in Escherichia coli BL21 (DE3) at 10 uM after 30 mins in absence of zinc ion
Caspase-3 (Homo sapiens) [10] = target: T1, Caspase-3 (Homo sapiens); experiment: Activation of 6xHis-tagged recombinant caspase 3 expressed in Escherichia coli BL21 (DE3) at 50 uM after 30 mins in presence of zinc ion
SK-MEL-5 = experiment: Zinc chelating activity in human SK-MEL-5 cells assessed as appearance of punctate cytoplasmic staining pattern at 25 uM after 1 hr by immunofluorescent staining-based confocal microscopy; type: functional, cell-based
How it was run: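 Live SK-MEL-5 cells incubated 1 hour with 25 μM fluorescent derivative, washed with phenol red-free medium, incubated 2 further hours; DNA stained with SYBR green; imaged by multiphoton confocal microscopy for subcellular, punctate cytoplasmic fluorescence.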

Caspase-3 (Homo sapiens) [11] = target: T1, Caspase-3 (Homo sapiens); experiment: Induction of procaspase 3 activation in human SK-MEL-5 cells assessed as caspase 3 cytoplasmic colocalization at 25 uM after 1 hr by immunofluorescent staining-based confocal microscopy in presence of 25 uM caspase 3/7 inhibitor FAM-DEVD-fmk; type: cell-based; how it was run: as §1

Compound	pKd [1]	pIC50 (U-937 [2])	other results
C=CCc1cccc(/C=N/NC(=O)CN2CCN(Cc3cccc([N+](=O)[O-])c3)CC2)c1O	7.35	5.34	
C=CCc1cccc(/C=N/NC(=O)CN2CCN(Cc3ccccc3)CC2)c1O [PAC-1]	7.28	5.32	Activity (Caspase-3 (Homo sapiens) [3]): Active; Activity (Caspase-3 (Homo sapiens) [4]): Active; Activity (U-937 [5]): 0%; Activity (U-937 [6]): 31%; viability at 50 µM (U-937 [7]): 58%; Activity (U-937 [8]): 11%
Nc1ccccc1/C=N/NC(=O)CN1CCN(Cc2ccccc2)CC1	< 5.00	< 4.00	
COc1ccc(OC)c(CN2CCN(CC(=O)N/N=C/c3ccccc3O)CC2)c1	7.19	4.92	
C=CCc1cccc(/C=N/NC(=O)CN2CCN(Cc3ccncc3)CC2)c1O	7.10	4.68	
C=CCc1cccc(/C=N/NC(=O)CN2CCN(Cc3ccccc3)CC2)c1OC	< 5.00	4.49	
COC(=O)c1ccccc1/C=N/NC(=O)CN1CCN(Cc2ccccc2)CC1	< 5.00	< 4.00	
C=CCc1cccc(/C=N/NC(=O)CN2CCC(Cc3ccccc3)CC2)c1O	7.31	5.57	Activity (U-937 [5]): 0%; Activity (U-937 [6]): 41%; viability at 50 µM (U-937 [7]): 49%; Activity (U-937 [8]): 10%
C=CCc1cccc(CNNC(=O)CN2CCN(Cc3ccccc3)CC2)c1O	< 5.00	4.23	
O=C(CN1CCN(Cc2ccccc2)CC1)N/N=C/c1ccccc1Cl	< 5.00	4.24	
O=C(CN1CCN(Cc2ccccc2)CC1)NCCc1ccccc1O	< 5.00	< 4.00	
O=C(CN1CCN(Cc2ccccc2)CC1)N/N=C/c1ccccc1SSc1ccccc1/C=N/NC(=O)CN1CCN(Cc2ccccc2)CC1	< 5.00	< 4.00	
O=C(CN1CCN(Cc2ccccc2)CC1)N/N=C/c1ccccc1C(=O)O	< 5.00	< 4.00	
CSc1ccccc1/C=N/NC(=O)CN1CCN(Cc2ccccc2)CC1	< 5.00	4.21	
O=C(CN1CCN(Cc2ccccc2)CC1)N/N=C/c1ccccc1S	< 5.00	< 4.00	
C=CCc1cccc(/C=N/NC(=O)CN2CCN(Cc3ccc(F)cc3)CC2)c1O	7.32	5.70	Activity (U-937 [5]): 0%; Activity (U-937 [6]): 30%; viability at 50 µM (U-937 [7]): 62%; Activity (U-937 [8]): 8%

More lines, main results first:

pKd [1]	Compound	pIC50 (U-937 [2])	other results
< 5.00	C=CCc1cccc(/C=N/N(C)C(=O)CN2CCN(Cc3ccccc3)CC2)c1O	4.66	
7.33	C=CCc1cccc(/C=N/NC(=O)CN2CCN(Cc3ccc(OC)cc3)CC2)c1O	5.57	
7.36	C=CCc1cccc(/C=N/NC(=O)CC2CCN(Cc3ccccc3)CC2)c1O	5.55	inhibition (Caspase-3 (Homo sapiens) [9]): Active
7.21	C=CCc1cccc(/C=N/NC(=O)CN2CCN(Cc3cccnc3)CC2)c1O	4.85	
7.37	C=CCc1cc(/C=N/NC(=O)CN2CCN(Cc3ccccc3)CC2)c(O)c(CC=C)c1	5.74	
7.41	C=CCc1cccc(/C=N/NC(=O)CN2CCN(Cc3cc(OC)ccc3OC)CC2)c1O	6.00	
7.21	C=CCc1cccc(/C=N/NC(=O)CN2CCN(Cc3cccc(Cn4cc(CNC(=O)Cc5c(C)c6cc(S(=O)(=O)O)c(N)cc6oc5=O)nn4)c3)CC2)c1O	4.83	Activity (Caspase-3 (Homo sapiens) [3]): Active; Activity (Caspase-3 (Homo sapiens) [10]): 20%; Activity (SK-MEL-5): Active; Activity (Caspase-3 (Homo sapiens) [11]): Active
< 5.00	O=C(CN1CCN(Cc2ccccc2)CC1)N/N=C/c1ccccc1	< 4.00	
7.32	C=CCc1cccc(/C=N/NC(=O)CC2CCN(C(=O)OC(C)(C)C)CC2)c1O	5.19	inhibition (Caspase-3 (Homo sapiens) [9]): Active
< 5.00	O=C(CN1CCN(Cc2ccccc2)CC1)NCc1ccccc1O	< 4.00	
